Reference: PMC5499704 (Journal of medicinal chemistry, 2016)

How the values were obtained:
[1] = test system: MCF-7; experiment: Proliferation of breast cancer cells, MCF-7; format: cell-based; settings: Homo sapiens, MCF7, 120 h, read-out: IC50, proliferation
How it was run: (§1)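 Cells grown in phenol red-free DMEM with 5% FBS at 37 °C, 5% CO2. MCF-7/TamR cells were derived by prolonged 4-hydroxytamoxifen exposure. Cells seeded at 50000/well, then treated 5 days with test compound at six doses from 10−10 to 10−5 M, with DMSO vehicle. Viable cells counted by Coulter counter. Survival expressed as a percentage of vehicle, and IC50 taken from dose–response curves.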

[2] = test system: MCF-7/TamR; experiment: Proliferation of breast cancer cells, MCF-7/TamR; format: cell-based; settings: Homo sapiens, MCF7, 120 h, read-out: IC50, proliferation
How it was run: as §1

[3] = target: T1, ERα (Homo sapiens, UniProt P03372); experiment: Western blot of ERα downregulation in T47D/PKCα cells; format: cell-based; settings: dose range 0.03–1 μM
T1 sequence (P03372 1-595): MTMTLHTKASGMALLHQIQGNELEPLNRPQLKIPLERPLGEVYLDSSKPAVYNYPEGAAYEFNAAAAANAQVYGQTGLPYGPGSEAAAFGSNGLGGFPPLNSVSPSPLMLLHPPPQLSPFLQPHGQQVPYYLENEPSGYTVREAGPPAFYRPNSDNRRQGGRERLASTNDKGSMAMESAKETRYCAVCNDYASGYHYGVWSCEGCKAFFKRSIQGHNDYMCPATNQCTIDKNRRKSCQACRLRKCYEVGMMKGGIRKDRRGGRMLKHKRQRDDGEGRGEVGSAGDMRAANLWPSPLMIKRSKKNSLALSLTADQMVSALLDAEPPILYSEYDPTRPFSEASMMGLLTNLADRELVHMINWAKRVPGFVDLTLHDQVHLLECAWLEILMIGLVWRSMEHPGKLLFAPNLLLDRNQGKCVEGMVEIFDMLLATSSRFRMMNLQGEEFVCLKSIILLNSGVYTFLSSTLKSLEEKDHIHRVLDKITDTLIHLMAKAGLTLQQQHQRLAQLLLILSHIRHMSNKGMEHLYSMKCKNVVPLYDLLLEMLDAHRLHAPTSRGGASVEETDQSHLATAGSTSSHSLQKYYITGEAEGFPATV

[4] = test system: T47D-kb-Luc cells; experiment: T47D-kb-Luc ERE luciferase reporter gene assay; format: cell-based, human; settings: at 1 nM, in the presence of 0.01 nM estradiol (E2)
How it was run: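 Stably transfected T47D-kb-Luc reporter cells were stimulated with estradiol at 10−11 M plus test compound at 0.1, 1 or 10 nM. ERE-driven activity was read as relative luciferase units and normalized to the estradiol-only control. Run in quadruplicate in at least three separate experiments, reported as mean ± SD (%).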

[5] = target: T1, ERα; experiment: Western blot of ERα downregulation in T47D cells; format: cell-based; settings: dose range 0.03–1 μM
[6] = Stability in culture media in vitro; format: in vitro ADME; settings: dissolved in ethanol then diluted in culture media for an extended period of time
[7] = patients, cited from earlier work

| Structure (SMILES) | IC50 [1] [µM] | IC50 [2] [µM] | ER downregulation level [3] | inhibition of E2-induced luciferase (ERE activity) [4] | ER downregulation level [5] | metabolic stability in vitro [6] | peak blood concentration ([7]; 500 mg im, FINDER1 and FINDER2 clinical trials ref 3, 5) [ng/mL] | time to reach steady-state serum concentration ([7]; im monthly dose of 250 mg ref 4) |
| --- | --- | --- | --- | --- | --- | --- | --- | --- |
| CC/C(=C(\c1ccc(O)cc1)c1ccc(OCCN(C)C)cc1)c1ccccc1 [Compound 4-OHT, 4-hydroxytamoxifen] | 0.0033 | 22 | – | – | – | – | – | – |
| C[C@]12CC[C@@H]3c4ccc(B(O)O)cc4C[C@@H](CCCCCCCCC[S+]([O-])CCCC(F)(F)C(F)(F)F)[C@H]3[C@@H]1CC[C@@H]2O (stereo partly drawn) [Compound 5, ((7R,8R,9S,13S,14S,17S)-17-Hydroxy-13-methyl-7-(9-((4,4,5,5,5-pentafluoropentyl)sulfinyl)nonyl)-7,8,9,11,12,13,14,15,16,17-deca-hydro-6H-cyclopenta[a]phenanthren-3-yl)boronic Acid] | – | – | greater than 50% | completely blocking the estrogen response element (ERE) activity | greater than 50% | metabolic stability was later confirmed in vitro | – | – |
| C[C@]12CC[C@@H]3c4ccc(O)cc4C[C@@H](CCCCCCCCC[S+]([O-])CCCC(F)(F)C(F)(F)F)[C@H]3[C@@H]1CC[C@@H]2O (stereo partly shown) [fulvestrant] | – | – | greater than 50% | – | greater than 50% | – | < 25 | over 3 months |
